Series [1] relates to Limulus. Kind of series: Endotoxicity against horseshoe crab blood at 0.1 mg/mL by LAL chromogenic assay. In kind it is toxicity, organism-based. The settings on record: limulus polyphemus. Summed up: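 LAL chromogenic endotoxin assay with compound at 0.1 mg/mL. Average of three independent experiments.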
For series [2], the system named is Macrophage. Kind of series: Induction of NO production in murine macrophage. In kind it is functional, cell-based. The settings on record: Mus musculus. Summed up: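 Bone-marrow macrophages from six-week-old male C57BL/6 mice, differentiated 8 d in DMEM with 20% horse serum and 30% L929 supernatant. Then set to 700 000 cells/mL in DMEM with 5% FCS. Serially diluted compounds were incubated with cells in triplicate for 22 h at 37 °C, 8% CO₂. Supernatant nitrite measured by Griess reaction at 562 nm (reference 690 nm) against a standard curve. Reported as mean ± SD dose-response.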

Series [3] relates to PBMC. Kind of series: Induction of IL6 production in human PBMC at 20 ug/ml relative to LPS. Format: functional, cell-based. Summed up:
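Human PBMC isolated on Ficoll from donor buffy coat. Cultured at 1 × 10⁶ viable cells/well in RPMI-1640 with 10% FCS and antibiotics. Incubated at 37 °C, 5% CO₂ with compound at final 20 µg/mL. Controls were medium alone and E. coli LPS (055:B5). Supernatant harvested at 24 h and IL-6 measured by ELISA; detection limit 10 pg/mL.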

In series [4] the test system is PBMC. Briefly: Antagonist effect on LPS-induced IL6 production in human PBMC at 2 ug/mL. Format: functional, cell-based. An outline of the steps: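 Human PBMC from healthy donor buffy coat, isolated on Ficoll (1.077 g/mL). Cultured at 1 × 10⁶ viable cells/well in RPMI-1640 with 10% FCS, penicillin/streptomycin and L-glutamine. Pre-incubated 90 min at 37 °C, 5% CO₂ with compound at final 0.02, 0.2, 2 or 20 µg/mL. E. coli LPS (055:B5) then added at 0.01 µg/mL. After 24 h, supernatant IL-6 measured by ELISA.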

In series [5] the test system is Oryctolagus cuniculus. Kind of series: Induction of pyrogenicity in rabbit assessed as increase in temperature at 0.001 mg/kg, iv. In kind it is functional, organism-based. Set-up: dose 0.001 mg/kg. Summed up:
(§1)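 Rabbit pyrogenicity test, iv injection, with water as control. Read-out is the summed temperature rise in three rabbits (°C), scored pass, inconclusive or fail.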

Series [6] has as its system Oryctolagus cuniculus. Briefly: Induction of pyrogenicity in rabbit assessed as increase in temperature at 0.01 mg/kg, iv. In kind it is functional, organism-based. On the set-up: dose 0.01 mg/kg. Summed up:
as §1

Series [7] has as its system Oryctolagus cuniculus. Kind of series: Induction of pyrogenicity in rabbit assessed as increase in temperature at 0.1 mg/kg, iv. Format: functional, organism-based. Set-up: dose 0.1 mg/kg. An outline of the steps: as §1

For seven molecules, Activity and EC50 results are on record in ChEMBL document CHEMBL1137398, “Synthesis and immunobiological activity of an original series of acyclic lipid a mimics based on a pseudodipeptide backbone” (J Med Chem, 2006).

SMILES strings stand for the structures. ≈ marks a conversion by molar mass, not a printed value. Calls of active or inactive are those of the source. The rule behind the calls is not given here.

As to `CCCCCCCCCCCC(=O)O[C@H](CCCCCCCCCCC)CC(=O)N[C@@H](CCOP(=O)(O)O)C(=O)NCCC[C@H](COP(=O)(O)O)NC(=O)C[C@H](O)CCCCCCCCCCC`, the Activity in series [1] is listed as 240 EU/ml. Further, in series [2], the midpoint of the response, the EC50, lay at 0.15 µg/mL (≈ 0.148 µM). Besides, the outcome in series [3] was inactive. For the same molecule, the outcome in series [4] was Active.
In series [1], `CCCCCCCCCCCC(=O)O[C@H](CCCCCCCCCCC)CC(=O)N[C@H](CCOP(=O)(O)O)C(=O)NCCC[C@H](COP(=O)(O)O)NC(=O)C[C@H](O)CCCCCCCCCCC` returned an Activity of 1072 EU/ml. The EC50 (usually the concentration at which the effect is half-maximal) in series [2] was determined as 0.55 µg/mL (≈ 0.542 µM). In series [3], the outcome was inactive. Also, the result in series [4] was Active.
Molecule `CCCCCCCCCCCC(=O)O[C@H](CCCCCCCCCCC)CC(=O)N[C@H](CCOP(=O)(O)O)C(=O)NCCC[C@H](CO)NC(=O)C[C@H](O)CCCCCCCCCCC` had an Activity in series [1] of 14257 EU/ml. Besides, in series [2], the midpoint of the response, the EC50, lay at 1.85 µg/mL (≈ 1.98 µM). In series [4], the outcome was inactive.
With `CCCCCCCCCCCC(=O)O[C@H](CCCCCCCCCCC)CC(=O)N[C@H]1[C@H](OC[C@H]2O[C@H](OP(=O)(O)O)[C@H](NC(=O)C[C@H](O)CCCCCCCCCCC)[C@@H](O)[C@@H]2O)O[C@H](CO)[C@@H](OP(=O)(O)O)[C@@H]1O` [DEFOSLIMOD], in series [2], the response was half-maximal at 0.025 µg/mL (≈ 0.022 µM) (EC50).
For the molecule `CCCCCCCCCCCC(=O)O[C@H](CCCCCCCCCCC)CC(=O)NC(CCOP(=O)(O)O)C(=O)NCCC[C@H](CO)NC(=O)C[C@H](O)CCCCCCCCCCC` (mixture of isomers), the Activity in series [1] is 16238 EU/ml. For the same molecule, the outcome in series [5], in series [6] and in series [4] was inactive. In addition, the midpoint of the response in series [2], the EC50, lay at 3.53 µg/mL. Also, the outcome in series [7] was Active.
As to `CCCCCCCCCCCC(=O)O[C@H](CCCCCCCCCCC)CC(=O)NC(CCOP(=O)(O)O)C(=O)NCCC[C@H](COP(=O)(O)O)NC(=O)C[C@H](O)CCCCCCCCCCC` (mixture of isomers), in series [1], the Activity stood at 874 EU/ml. The result in series [5], in series [6] and in series [3] was inactive. In series [2], a half-maximal response (EC50) required 0.083 µg/mL. In addition, the outcome in series [4] was Active.
Molecule `CCCCCCCCCCCC(=O)O[C@H](CCCCCCCCCCC)CC(=O)N[C@@H](CCOP(=O)(O)O)C(=O)NCCC[C@H](CO)NC(=O)C[C@H](O)CCCCCCCCCCC` displayed an Activity in series [1] of 9320 EU/ml. For the same molecule, the EC50 in series [2] came to 6.86 µg/mL (≈ 7.34 µM). Besides, the result in series [4] was inactive.
